Activity calls are given as the source filed them. The rule behind the calls is not given here.
What was measured:
Quadruplex DNA [1] = assay: Induction of conformational changes in human telomeric G-quadruplex DNA assessed as inversion from potassium ion stabilized hybrid type mixed parallel/antiparallel G-quadruplex to stable telomere parallel-stranded G-quadruplex after 5 mins in presence of KCl by CD spectroscopic method; type: nucleic-acid assay
Summary of the method: (§1)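 CD spectra of 5 µM G4 DNA in 10 mM Tris-HCl pH 7.4, 100 mM KCl, 0.1 mM EDTA, with or without ligand. Mixtures were heated 95 °C for 5 min and slowly cooled to room temperature. Recorded 200–400 nm at 25 °C, 100 nm/min, 2 s response, 1 cm cell; average of three scans.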

Quadruplex DNA [2] = assay: Binding affinity to human c-Kit1 G-quadruplex DNA assessed as change in melting temperature in presence of KCl by CD spectroscopic method; type: nucleic-acid assay
Summary of the method: (§2)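 CD melting of 5 µM G4 DNA in 10 mM Tris-HCl pH 7.4, 25 mM KCl, 0.1 mM EDTA. Ligand was present during folding (heating, slow cooling). Spectra 200–400 nm over 20–96 °C in 2 °C steps, buffer blank subtracted. Tm was taken from normalized ellipticity at the positive maximum (262 nm for promoter G4s). ΔTm = ligand-bound minus DNA alone; average of two independent experiments.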

[3] = biological target: Telomerase reverse transcriptase (Homo sapiens, UniProt O14746); assay: Inhibition of telomerase (unknown origin) by TRAP-LIG assay
Summary of the method: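 Telomerase activity measured by modified TRAP-LIG assay across ligand concentrations of 0.01 to 2 µM (11 levels). Positive and negative controls included. Inhibition was judged from the intensity and number of telomeric ladder bands.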

Quadruplex DNA [4] = assay: Binding affinity to human VEGF G-quadruplex DNA at 0.6 uM after 5 mins in presence of KCl by fluorescence spectroscopic method; type: nucleic-acid assay
Summary of the method: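 Fluorescence titration at 25 °C with 0.6 µM ligand in 10 mM Tris-HCl pH 7.4, 100 mM KCl, 0.1 mM EDTA. Preformed G4 DNA was added stepwise, with 5 min incubation before each spectrum. Excitation 330 nm; emission 350–550 nm, slit 5 nm.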

HeLa = assay: Effect on GADPH mRNA level in human HeLa cells assessed as decrease in VEGF mRNA level at 2.5 to 10 uM after 24 hrs by RT-PCR method; type: cell-based
Quadruplex DNA [5] = assay: Stabilization of c-Myc G-quadruplex DNA in human HeLa cells assessed as decrease in c-Myc mRNA level at 10 uM after 24 hrs by RT-PCR method relative to control; type: cell-based; set-up: scale not given: the % may be the effect or the level left
Summary of the method: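 HeLa cells exposed to increasing ligand concentrations (5 and 10 µM named) for 24 h, with DMSO-treated cells as control. Total RNA was extracted with TRI reagent and DNase I-treated. c-MYC and VEGF transcripts were quantified by qRT-PCR, normalized to GAPDH, and expressed as relative fold change.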

Quadruplex DNA [6] = assay: Binding affinity to human c-Kit1 G-quadruplex DNA assessed as stabilization of parallel stranded topology after 5 mins in presence of KCl by CD spectroscopic method; type: nucleic-acid assay; summary of the method: as §1
Quadruplex DNA [7] = assay: Displacement of thiazole orange from human telomeric G-quadruplex DNA after 5 mins in presence of KCl by fluorescence assay; type: nucleic-acid assay
Summary of the method: (§3)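 Thiazole orange displacement from a G4 DNA–TO complex (1 µM TO + 0.5 µM G4 DNA) in 10 mM Tris-HCl pH 7.4, 100 mM KCl, 0.1 mM EDTA. Ligand was added in increasing steps, with 5 min incubation each. Fluorescence read at ex 501/em 531 nm; % displacement = 100 − (Ft/F0 × 100). DC50 is the ligand concentration giving 50% displacement, read from plots; average of two independent experiments.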

Quadruplex DNA [8] = assay: Binding affinity to human telomeric G-quadruplex DNA assessed as change in melting temperature in presence of KCl by CD spectroscopic method; type: nucleic-acid assay; summary of the method: as §2
Quadruplex DNA [9] = assay: Binding affinity to human c-Kit2 G-quadruplex DNA assessed as change in melting temperature in presence of KCl by CD spectroscopic method; type: nucleic-acid assay; summary of the method: as §2
Quadruplex DNA [10] = assay: Displacement of thiazole orange from human c-Kit2 G-quadruplex DNA after 5 mins in presence of KCl by fluorescence assay; type: nucleic-acid assay; summary of the method: as §3

Chain of Telomerase reverse transcriptase (O14746 whole entry): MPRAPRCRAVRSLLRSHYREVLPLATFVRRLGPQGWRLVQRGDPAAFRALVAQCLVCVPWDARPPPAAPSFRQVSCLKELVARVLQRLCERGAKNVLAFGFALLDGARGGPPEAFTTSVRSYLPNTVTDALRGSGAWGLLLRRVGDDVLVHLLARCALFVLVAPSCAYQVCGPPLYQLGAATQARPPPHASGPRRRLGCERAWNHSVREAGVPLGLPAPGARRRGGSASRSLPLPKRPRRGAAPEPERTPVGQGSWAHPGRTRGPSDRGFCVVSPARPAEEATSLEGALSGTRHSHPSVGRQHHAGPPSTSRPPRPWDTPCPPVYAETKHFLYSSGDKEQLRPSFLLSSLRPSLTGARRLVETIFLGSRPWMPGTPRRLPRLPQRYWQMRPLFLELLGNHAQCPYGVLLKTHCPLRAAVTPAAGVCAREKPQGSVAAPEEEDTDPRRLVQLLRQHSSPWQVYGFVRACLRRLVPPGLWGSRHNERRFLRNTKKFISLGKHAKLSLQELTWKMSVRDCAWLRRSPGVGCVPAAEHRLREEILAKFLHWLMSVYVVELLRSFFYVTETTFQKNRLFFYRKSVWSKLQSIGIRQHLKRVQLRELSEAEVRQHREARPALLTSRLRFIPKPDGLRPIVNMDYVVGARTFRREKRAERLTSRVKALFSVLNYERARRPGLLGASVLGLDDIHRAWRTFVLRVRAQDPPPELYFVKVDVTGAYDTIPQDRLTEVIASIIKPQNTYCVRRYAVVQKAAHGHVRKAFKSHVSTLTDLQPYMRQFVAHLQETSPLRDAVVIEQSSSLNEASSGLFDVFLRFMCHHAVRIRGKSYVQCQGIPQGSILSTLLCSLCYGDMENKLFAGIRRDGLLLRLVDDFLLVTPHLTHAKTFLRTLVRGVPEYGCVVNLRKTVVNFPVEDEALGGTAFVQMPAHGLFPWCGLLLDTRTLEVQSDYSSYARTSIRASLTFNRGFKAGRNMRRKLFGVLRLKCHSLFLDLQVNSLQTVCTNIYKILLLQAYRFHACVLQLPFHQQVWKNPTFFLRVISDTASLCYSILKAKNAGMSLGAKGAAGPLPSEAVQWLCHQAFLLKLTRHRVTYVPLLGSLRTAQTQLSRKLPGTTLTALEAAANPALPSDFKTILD

## CN(C)CCCCn1c2ccc(-c3nc4ccc(N5CCN(CCO)CC5)cc4[nH]3)cc2c2cc(-c3nc4ccc(N5CCN(CCO)CC5)cc4[nH]3)ccc21
Quadruplex DNA [1]
  Activity: Active
Quadruplex DNA [2]
  ΔTm: 24.7 °C
[3]
  IC50: 300 nM
  inhibition: Dose-dependent effect
Quadruplex DNA [4]
  Activity: Active
HeLa
  Activity: Non-Toxic
Quadruplex DNA [5]
  Activity: 71%
Quadruplex DNA [6]
  Activity: Active
Quadruplex DNA [7]
  DC50: 1130 nM
Quadruplex DNA [8]
  ΔTm: 21.3 °C
Quadruplex DNA [9]
  ΔTm: 23.3 °C
Quadruplex DNA [10]
  DC50: 650 nM

From ChEMBL document CHEMBL4196021, “Targeting G-quadruplex DNA structures in the telomere and oncogene promoter regions by benzimidazole‒carbazole ligands” (Eur J Med Chem, 2018)
